# Data as given in ChEMBL document CHEMBL4513216, “Probing the Open Global Health Chemical Diversity Library for Multistage-Active Starting Points for Next-Generation Antimalarials” (ACS Infect Dis, 2020).
# Assay: Toxicity liver stage against HepG2, at 10uM
# Assay type: cell-based
# Set-up: test concentration 10 uM, cell line HepG2-A16-CD81EGFP
# Conditions: human, HepG2-A16-CD81EGFP cells; read-out: INHIBITION
# Method in brief: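 Uninfected HepG2-A16-CD81EGFP cells, 3 × 10^3 per well, 1536-well, plated on prespotted compound at 10 μM final, parasite-free screening media added to match infected plates; puromycin 10 μM positive, DMSO 0.5% negative; run in parallel with 48 h PbLuc assay at 37 °C, 5% CO2; viability by CellTiter-Glo luminescence, normalized to controls.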
row,SMILES,cytotoxicity at 10 µM [%]
1,Cn1c2c(c(=O)c3ccccc31)CCC(C)(C)O2,2.76
2,Cc1cccc(-c2noc([C@@H]3C[C@@H](O)CN3CC3CCCCC3)n2)c1,6.41
3,CCN1C(=O)COC[C@@H]1[C@H](O)c1ccc(NC(=O)COC)cc1,1.73
4,FC(F)(F)Oc1ccc(-c2c[nH]c([C@@H]3COCCN3)n2)cc1,-8.64
5,COc1ccc(S(=O)(=O)N2CCOC[C@H](Oc3cnccn3)C2)cc1,10.4
6,COc1ccccc1NC(=O)Cn1c(=O)nc(N)c2cc(C)sc21,3.45
7,CCS(=O)(=O)NCCNc1cc(-n2cccc2)ncn1,-3.5
8,CCN1C(=O)C[C@@H]2[C@@H]1CCN2S(=O)(=O)c1cccc(C)c1,1.29
9,O=C(Cc1cccs1)NCC1COCc2c(-c3ccoc3)nnn2C1 (stereo not drawn),19
10,COc1ncccc1CN1CC[C@H]2O[C@@H](c3nnc(C)o3)CC[C@H]21,9.6
11,CN1CCN(c2ncnc3c2CCN(Cc2nccn2C)CC3)CC1,-130
12,Cc1ncnc2c1CCN(C(=O)c1cnccn1)CC2,-5.19
13,COC(=O)C(C)NC(=O)CSCc1nc(O)c2cc(C(C)C)sc2n1 (stereo not drawn),10.2
14,CCCc1nc(Nc2cccc(C(N)=O)c2)c2c(n1)c(C)nn2CC,3.31
15,COc1cccc(Cn2cc(N3C(=O)CCC3=O)cn2)c1,-2.75
16,O=S(=O)(c1cccs1)N1CCCC(c2nccs2)C1 (stereo not drawn),-15
17,c1nc2c(c(N3CCOC(Cn4cncn4)C3)n1)CCC2 (stereo not drawn),14.5
18,O=C(NC1CC1)N(CCc1ccccc1)C1CCOC1 (stereo not drawn),-1.41
19,COc1ccccc1C(C)NC(=O)N1CCN(Cc2ccc(Br)s2)CC1 (stereo not drawn),10.5
20,CCOc1ccccc1NC(=O)NCc1ccoc1,-0.335
21,Cc1cccc(-c2ccc(C(=O)N3CCSCC3)c(=O)[nH]2)c1,6.99

row,SMILES,cytotoxicity at 10 µM [%]
1,CC(C)c1cc(NC(=O)Cn2cnc3ccccc3c2=O)[nH]n1,-168
2,CCc1cc(=O)[nH]c(-c2ccc(NC(CO)CC(C)C)nc2)n1 (stereo not drawn),-146
3,O=C(NCCCn1ccccc1=O)c1cnc(-c2ccsc2)s1,0.956
4,CCc1nc(CC)n(CC(=O)N(C)CC(F)(F)F)n1,2.19
5,CC(CNC(=O)c1cccnc1)Oc1ccc(F)cc1 (stereo not drawn),-6.98
6,CC(c1ccc(S(C)(=O)=O)cc1)N(C)C(=O)c1ccccc1I (stereo not drawn),11.1
7,COc1ccc(CN(C(=O)C(C)C)c2cnn(C)c2)c(OC)c1,3.2
8,Cc1c(Br)cccc1C(=O)NCc1cnn(C)c1,3.15
9,Fc1cc(CN2CCOC3(CCOCC3)C2)ccc1Cl,-4.57
10,CN(C(=O)COc1ccc(-c2noc(C3CCCO3)n2)cc1)C1CC1 (stereo not drawn),-6.79
11,Cc1ccc(C(=O)NCc2ccccc2S(=O)(=O)N(C)CCO)cc1F,-3.04
12,Cc1nc(C)n(CC2CCCN(CCCS(=O)(=O)N(C)C)C2)n1 (stereo not drawn),-3.15
13,CN(C)C(=O)Cn1cc(C(=O)NCCc2ccc(Cl)cc2Cl)nn1,-2.35
14,CN(CC(=O)NC1CC1)S(=O)(=O)c1ccc(F)cc1Cl,-8.06
15,COc1ccnc(NC(=O)c2cscc2C)c1,-16
16,CCc1nsc(N2CCN(C(=O)c3ccnc(N(C)C)c3)CC2)n1,-2.48
17,CS(=O)(=O)NCCCSCc1cccc2cccnc12,3.53
18,CCc1cccc(OCC(=O)NC(C)c2nnc3n2CCC3)c1 (stereo not drawn),-3.78
19,CC1CCN(C(=O)CSCc2noc(C(C)C)n2)CC1,1.4
20,CC(C)Cc1nc(CSCC(=O)N2CCC(C)CC2)no1,2.25
21,CC(=O)Nc1cc(C(=O)N2CCOCC2c2ccc(C)o2)ccc1F (stereo not drawn),-3.08

row,SMILES,cytotoxicity at 10 µM [%]
1,CCOCCOC(C)C(=O)NCc1cn2cc(Br)ccc2n1 (stereo not drawn),-6.83
2,O=C(NCc1ccc(OCC2CC2)nc1)c1c(F)cccc1F,1.49
3,CN(CCO)Cc1cc(Cl)ccc1OCC(O)CN1CCCCCC1 (stereo not drawn),-5.09
4,CCOc1ccccc1-n1c(C2CCC2)n[nH]c1=O,4.18
5,OC1(CNCCc2nc(Cc3ccccc3)no2)CNCCOC1 (stereo not drawn),4.43
6,CCC[C@H]1CN(S(C)(=O)=O)C[C@@H]1NC(=O)Cc1ccc(OC)cc1,1.85
7,CCN(CC)CCC(=O)NCc1cc2n(n1)CCN(C(=O)N(C)C)C2,-6.72
8,O=C(c1cn(-c2ccccc2)nn1)N1CCOCC(O)C1 (stereo not drawn),2.35
9,O=c1cc(N2CCc3ccccc3C2)cnn1CCC1CCOC1 (stereo not drawn),-1.19
10,CN(Cc1cc2cc(F)ccc2[nH]1)C(=O)C1CC(=O)N(C2CC2)C1 (stereo not drawn),0.0448
11,O=C1CCCCCN1Cc1nc(C2(c3ccc(F)cc3)CCOC2)no1 (stereo not drawn),21.1
12,Cc1ccc(NC2CCCN(CCc3ccccc3)C2)nn1 (stereo not drawn),11.7
13,CN1CCCC(CCC(=O)NCCc2nnc(N)s2)C1 (stereo not drawn),-146
14,C=C(C)COc1cccc(C(=O)N(CC)Cc2nc(COC)no2)c1,-18
15,Cc1cc(CNc2ccc(-c3nc(C4CC4)no3)cn2)no1,2.55
16,COc1cccc(-c2noc(-c3ccc(NCC(C)O)nc3)n2)c1OC (stereo not drawn),-5.82
17,Cc1cc(C(=O)N2CC[C@H](N3CCN(C)CC3)[C@H](CCCO)C2)n(C)n1,-12.4
18,CNc1nc(C(=O)NCc2cccnc2N(C)C)cs1,-7.57
19,OC1(CNCc2csc(-c3ncccn3)n2)CCCNC1 (stereo not drawn),-10.7
20,COc1ccc(NC(=O)CCC2CCCN(Cc3ncon3)C2)cc1Cl (stereo not drawn),-6.12
21,CNC(=O)c1ccc(C2CN(C(=O)COC)CCO2)nc1 (stereo not drawn),3.25

row,SMILES,cytotoxicity at 10 µM [%]
1,CCn1c(C(=O)N2CCCN(CC(N)=O)CC2)cc2ccccc21,-4.77
2,Cc1nc(CN2CCN(C(=O)NC(C)Cn3ccnc3)CC2)cs1 (stereo not drawn),-5.28
3,Cc1ccc(-c2nc(CNC(C)Cn3cccn3)cs2)o1 (stereo not drawn),-7.82
4,COCCC(C)NC(=O)c1cc(Br)c2c(c1)OCCO2 (stereo not drawn),-13.4
5,O=C(NCCc1ccccc1)NCC(O)c1cccc(F)c1 (stereo not drawn),-7.24
6,CC(NC(=O)COCC(F)(F)F)c1nnc2n1CCCCC2 (stereo not drawn),-12.3
7,CCN(Cc1cccc2c1OCO2)C(=O)NCc1ccccn1,1.48
8,CCCc1nc(CN2CCN(C(C)c3nc(C4CC4)no3)CC2)no1 (stereo not drawn),-8.14
9,Cc1nc(CN2CCCN(C(=O)c3sccc3C#N)CC2)cs1,-7.98
10,Cc1nc(CN(C)CC2CCCN2c2cccnn2)oc1C (stereo not drawn),-4.25
11,CC(C)N1CC(C(=O)NCc2ccnc(-n3cccn3)c2)CC1=O (stereo not drawn),-2.5
12,O=C1COC2(CCN(Cc3ccncc3)CC2)CN1c1ccccc1,-126
13,COc1ccc2c(c1)C1(CCN(Cc3cccnc3)CC1)N(C)CC2,-161
14,CCS(=O)(=O)N1CCOC2(CCCN(Cc3ccccn3)C2)C1 (stereo not drawn),5.86
15,O=C(O)c1cc2c(nc1-c1ccncc1)CCN(C1CCOC1)CC2 (stereo not drawn),9.34
16,COc1cc(CNC(C)Cn2ccnc2)cc2c1OCO2 (stereo not drawn),2.67
17,Cc1cccc(CN2CCc3ncnc(C4CC4)c3CC2)n1,-158
18,O=C([C@@H]1C[C@@H]2CCN(C3CCOCC3)C[C@H]2O1)N1CCOCC1,0.763
19,Cn1cc(-c2nc3c(cc2C(=O)O)CCN(C(=O)C2CC2)CC3)cn1,17.9
20,CCn1ncc2c1CN(C(=O)Cc1cccs1)CC2COC (stereo not drawn),4.7
